Consider one compound from ChEMBL document CHEMBL4219238, “Design, synthesis, molecular modelling and in vitro cytotoxicity analysis of novel carbamate derivatives as inhibitors of Monoacylglycerol lipase” (Bioorg Med Chem, 2018).

In data set [1] the test system is MCF7. The data set is described as follows: Induction of apoptosis in human MCF7 cells assessed as necrotic cells at 10 uM after 48 hrs by Annexin V-FITC/propidium iodide staining based flow cytometry (reference value: 5.42%). Format: functional. The gist of the method: (§1)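 HEK293T (DMEM with 10% FBS) or MCF7 (DMEM/Ham's F-12 1:1, 10% FBS) cells treated 48 h with 10 μM compound or DMSO. Staining with Alexa Fluor 488 annexin V plus 5 μg/ml PI in HEPES/NaCl/CaCl2 binding buffer; 10,000 cells per sample read by flow cytometry; n = 3, mean ± S.E.M.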
(A flow cytometer gives signals particle by particle.)

Data set [2] relates to B16-F10. The data set is described as follows: Induction of apoptosis in mouse B16F10 cells assessed as necrotic cells at 75 nM after 48 hrs by Annexin V-FITC/propidium iodide staining based flow cytometry (reference value: 5.48%). Format: functional.
The test system of data set [3] is B16-F10. The data set is described as follows: Induction of apoptosis in mouse B16F10 cells assessed as live cells at 10 uM after 48 hrs by Annexin V-FITC/propidium iodide staining based flow cytometry (reference value: 88.04%). The data set is classed as functional.
For data set [4], the target named is T1, Monoglyceride lipase (Homo sapiens) (UniProt Q99685).
T1 sequence (whole entry): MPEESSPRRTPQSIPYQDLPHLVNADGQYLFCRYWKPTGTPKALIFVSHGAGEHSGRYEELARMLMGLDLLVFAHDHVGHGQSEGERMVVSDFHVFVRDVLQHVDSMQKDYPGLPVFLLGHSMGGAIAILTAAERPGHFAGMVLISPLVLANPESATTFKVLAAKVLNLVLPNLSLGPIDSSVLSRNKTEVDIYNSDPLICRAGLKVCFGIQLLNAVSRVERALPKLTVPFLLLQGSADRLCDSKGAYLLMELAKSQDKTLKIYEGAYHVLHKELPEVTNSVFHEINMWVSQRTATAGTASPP
The data set is described as follows: Inhibition of MAGL in human MCF7 cells at 10 uM using 7-HRA as substrate preincubated for 6 hrs followed by substrate addition by fluorescence assay. Format: cell-based. The gist of the method: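 MCF7 cells cultured 6 h with 10 μM compound or DMSO, then lysed; MAGL activity measured on total cell lysate using the 7-HRA fluorogenic assay.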

For data set [5], the system named is B16-F10. The data set is described as follows: Induction of apoptosis in mouse B16F10 cells assessed as early apoptotic cells at 35 nM after 48 hrs by Annexin V-FITC/propidium iodide staining based flow cytometry (reference value: 1.43%). Format: functional.
Data set [6] relates to B16-F10. The data set is described as follows: Induction of apoptosis in mouse B16F10 cells assessed as live cells at 35 nM after 48 hrs by Annexin V-FITC/propidium iodide staining based flow cytometry (reference value: 79.55%). The data set is classed as functional.
For data set [7], the system named is HEK-293T. The data set is described as follows: Induction of apoptosis in HEK293T cells assessed as early apoptotic cells at 10 uM after 48 hrs by Annexin V-FITC/propidium iodide staining based flow cytometry (reference value: 7.41%). The data set is classed as cell-based. Conditions: human. In short, it runs like this:
as §1

Data set [8] deals with B16-F10. The data set is described as follows: Induction of apoptosis in mouse B16F10 cells assessed as live cells at 75 nM after 48 hrs by Annexin V-FITC/propidium iodide staining based flow cytometry (reference value: 79.55%). Format: functional.
Data set [9] deals with B16-F10. The data set is described as follows: Induction of apoptosis in mouse B16F10 cells assessed as late apoptotic cells at 75 nM after 48 hrs by Annexin V-FITC/propidium iodide staining based flow cytometry (reference value: 13.54%). Format: functional.
Data set [10] deals with HEK-293T. The data set is described as follows: Induction of apoptosis in HEK293T cells assessed as necrotic cells at 10 uM after 48 hrs by Annexin V-FITC/propidium iodide staining based flow cytometry (reference value: 8.09%). Conditions: human. Format: cell-based. In short, it runs like this:
as §1

Data set [11] deals with B16-F10. The data set is described as follows: Induction of apoptosis in mouse B16F10 cells assessed as apoptotic cells after 48 hrs by Annexin V-FITC/propidium iodide staining based flow cytometry.
The test system of data set [12] is HEK-293T. The data set is described as follows: Induction of apoptosis in HEK293T cells assessed as late apoptotic cells at 10 uM after 48 hrs by Annexin V-FITC/propidium iodide staining based flow cytometry (reference value: 2.07%). The data set is classed as cell-based. Conditions: human. The gist of the method: as §1
Data set [13] concerns MCF7. The data set is described as follows: Induction of apoptosis in human MCF7 cells assessed as late apoptotic cells at 10 uM after 48 hrs by Annexin V-FITC/propidium iodide staining based flow cytometry (reference value: 8.84%). Format: functional. The gist of the method: as §1
In a further data set the target is T2, Monoglyceride lipase (Homo sapiens, UniProt Q99685).
T2 sequence (Q99685 whole entry): T1 sequence (whole entry)
The data set is described as follows: Inhibition of recombinant human MAGL using 7-HRA as substrate preincubated for 60 mins followed by substrate addition by fluorescence assay. Conditions: read-out: IC50.

Data set [14] has as its system B16-F10. The data set is described as follows: Antiproliferative activity against mouse B16F10 cells at 10 uM after 48 hrs by Cyto Tracker red dye based flow cytometry. The data set is classed as functional, cell-based. In short, it runs like this:
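B16-F10 cells (Iscove's medium, 10% heat-inactivated FBS, 37 °C, 5% CO2) exposed to compound or DMSO for 48 h, stained with CytoTrack Red 628/643 and analysed by flow cytometry. Proliferation index (average number of cells that an initial cell became) expressed as fold change over DMSO control; n = 3; one-way ANOVA with Tukey post-test.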

Data set [15] concerns B16-F10. The data set is described as follows: Effect on ABHD6 mRNA expression in mouse B16F10 cells by RT-PCR method. The data set is classed as functional.
In data set [16] the test system is B16-F10. The data set is described as follows: Effect on MAGL mRNA expression in mouse B16F10 cells by RT-PCR method. Format: functional.
Data set [17] deals with T3, Fatty-acid amide hydrolase 1 (Homo sapiens) (UniProt O00519).
T3 sequence (whole entry): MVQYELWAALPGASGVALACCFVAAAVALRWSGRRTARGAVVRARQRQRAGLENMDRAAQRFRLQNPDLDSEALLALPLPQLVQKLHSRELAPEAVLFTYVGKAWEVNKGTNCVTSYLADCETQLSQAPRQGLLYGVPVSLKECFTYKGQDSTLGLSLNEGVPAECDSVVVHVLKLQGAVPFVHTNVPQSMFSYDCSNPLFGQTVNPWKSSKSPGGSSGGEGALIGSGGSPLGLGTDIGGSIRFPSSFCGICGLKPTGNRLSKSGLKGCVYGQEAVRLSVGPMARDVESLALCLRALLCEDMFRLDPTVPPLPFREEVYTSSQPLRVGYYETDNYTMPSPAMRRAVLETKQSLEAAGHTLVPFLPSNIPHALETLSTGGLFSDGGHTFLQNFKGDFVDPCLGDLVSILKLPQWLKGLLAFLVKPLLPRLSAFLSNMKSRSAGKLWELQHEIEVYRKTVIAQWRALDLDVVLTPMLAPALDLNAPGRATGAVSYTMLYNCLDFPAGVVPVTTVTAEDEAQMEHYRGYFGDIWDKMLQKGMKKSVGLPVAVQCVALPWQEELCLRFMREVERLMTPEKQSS
The data set is described as follows: Inhibition of human FAAH at 10 uM using AAMCA as substrate preincubated for 1 hr followed by substrate addition measured after 30 mins by fluorescence assay relative to control. In short, it runs like this: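 Recombinant human FAAH (C-terminal His-tagged, Sf21), 1 U/well, in 50 mM Tris-HCl, 1 mM EDTA, pH 9, preincubated 1 h at room temperature with 10 μM compound (final). AAMCA added to 20 μM final; fluorescence (ex 360/em 460 nm) read every 3 min for 30 min. Rate by linear regression, no-enzyme background subtracted, normalised to no-inhibitor control.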

Data set [18] relates to MCF7. The data set is described as follows: Induction of apoptosis in human MCF7 cells assessed as early apoptotic cells at 10 uM after 48 hrs by Annexin V-FITC/propidium iodide staining based flow cytometry (reference value: 3.16%). Format: functional. The gist of the method:
as §1

Active and inactive are the calls of the source. No cut-off for these calls is given here.

Broadly, the inhibition is the percentage by which the read-out fell short of the control. What is called IC50 is the concentration that inhibits the measured activity by half.

`O=C(Nc1cccc(-c2ccc(C(F)(F)F)cc2)c1)OCc1ccco1`: the Activity in the data set with MCF7 [1] is reported as 5.33%; with B16-F10 [2], 4.33%; in the data set with B16-F10 [3], 17.8%; in the data set on B16-F10 [5], 1.9%; in the data set on B16-F10 [6], 66.12%; in the data set with HEK-293T [7], 8.13%. Moreover, the Activity in the data set on B16-F10 [8] was 62.84%; with B16-F10 [9], 30.39%; with HEK-293T [10], 8.4%; with B16-F10 [11], “Dose-dependent effect”; with HEK-293T [12] it was 2.1%; in the data set with MCF7 [13], 25.63%. For the same compound, the Activity with MCF7 [18] turned out to be 8.77%. For the same compound, in data set [4], the inhibition entry was “Active”. In addition, the IC50 at Monoglyceride lipase worked out at 6.7 µM. For the same compound, the outcome in the data set with B16-F10 [14] was Active. Besides, the deltaCT is reported as 10.73 in the data set on B16-F10 [15] and 11.05 in the data set on B16-F10 [16]. This compound also registered an inhibition in data set [17] of 10%.
